# Source: paper PMC4486263 (Journal of biomolecular screening, 2014)
# Entries after “also recorded” stand apart in the source; their conditions may differ.
# Columns and labels:
# Six1-Eya2 interaction = molecular target: T1, Six1-Eya2 interaction (Homo sapiens, UniProt O00167+Q15475); experiment: Counterscreen AlphaScreen assay, Six1-Eya2; assay type: binding; settings: 20 nM to 50 μM
# T1 sequence (Q15475 1-284): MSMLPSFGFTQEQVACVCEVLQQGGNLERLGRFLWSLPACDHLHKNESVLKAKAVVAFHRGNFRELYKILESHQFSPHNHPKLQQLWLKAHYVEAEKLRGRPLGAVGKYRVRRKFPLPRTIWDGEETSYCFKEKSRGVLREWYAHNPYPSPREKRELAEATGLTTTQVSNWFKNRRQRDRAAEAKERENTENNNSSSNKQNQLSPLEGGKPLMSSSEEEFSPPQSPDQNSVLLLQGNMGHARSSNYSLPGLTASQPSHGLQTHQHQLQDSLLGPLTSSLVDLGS
# T1 sequence (O00167 1-538): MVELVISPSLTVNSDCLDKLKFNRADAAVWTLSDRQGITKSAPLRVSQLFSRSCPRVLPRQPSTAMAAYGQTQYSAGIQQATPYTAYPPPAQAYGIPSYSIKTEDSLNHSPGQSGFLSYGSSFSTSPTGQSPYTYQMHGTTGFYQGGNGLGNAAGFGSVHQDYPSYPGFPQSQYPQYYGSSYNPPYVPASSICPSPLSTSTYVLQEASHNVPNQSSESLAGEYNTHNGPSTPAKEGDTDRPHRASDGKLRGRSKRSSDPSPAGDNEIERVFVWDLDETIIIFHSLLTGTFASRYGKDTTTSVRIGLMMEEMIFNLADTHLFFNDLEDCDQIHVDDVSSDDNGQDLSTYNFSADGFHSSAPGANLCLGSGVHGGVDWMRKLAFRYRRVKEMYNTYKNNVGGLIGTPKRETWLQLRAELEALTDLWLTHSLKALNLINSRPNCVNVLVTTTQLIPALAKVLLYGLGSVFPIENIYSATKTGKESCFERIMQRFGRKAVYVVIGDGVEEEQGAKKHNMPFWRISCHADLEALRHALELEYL
# Summary of the method: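 Counterscreen AlphaScreen with 200 nM 6xHis-Eya2 and GST-Six1 in 50 mM Tris pH 8.0, 250 mM NaCl, 0.05% BSA, 0.02% Tween-20. Test compound was added at 20 nM to 50 μM. Glutathione donor and Ni-chelate acceptor beads were added from a 25 ng/μL (each) bead solution. Incubated 2 h at 25 °C, then read in AlphaScreen mode.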
# [1] = molecular target: CtBP1-E1A peptide interaction (Homo sapiens, UniProt Q13363); experiment: Fluorescence polarization assay with FITC-labeled E1A 14-mer peptide; assay type: binding; settings: for disruption of the CtBP1-peptide interaction (in words): up to 100 μM
# lactate dehydrogenase = experiment: Lactate dehydrogenase enzymatic assay; assay type: biochemical
# Summary of the method: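 Lactate dehydrogenase at 5 nM in PBS with 100 μM NADH. Incubated with 5 μM pyruvate or varying test compound concentrations for 1 min at 30 °C. NADH consumption monitored spectrophotometrically at 340 nm; activity as nmol/min/mg protein.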
# CtBP1-E1A interaction [2] = molecular target: T2, CtBP1-E1A interaction (Homo sapiens, UniProt Q13363); experiment: CtBP1-E1A AlphaScreen assay; assay type: binding; settings: for disruption of the CtBP1-E1A interaction (in words): up to 100 μM
# CtBP1-E1A interaction [3] = molecular target: T2, CtBP1-E1A interaction; experiment: Competitive ELISA; assay type: binding; settings: read-out: IC50, disruption of the CtBP1-E1A interaction
# Summary of the method: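 Plates coated with His-tagged CtBP1 (E. coli-expressed, Ni-affinity then size-exclusion purified) in 50 mM Tris pH 8.0, 250 mM NaCl, 1 h at 25 °C. Blocked 1 h with 1% BSA/0.05% Tween-20 in 50 mM Tris pH 8.0, 250 mM NaCl, 1 mM TCEP. GST-Ad5 E1A was added with increasing test compound concentrations in triplicate for 1 h at 25 °C. Detection used rabbit anti-GST (1:1500), then goat anti-rabbit (1:2500), 1 h each, and ABTS absorbance.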
# [4] = system: MEF3 promoter (SIX1 transcriptional complex); experiment: MEF3 promoter luciferase reporter assay in H1299 cells; assay type: cell-based; settings: 18 hrs, normalized to Renilla
# Summary of the method: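 H1299 cells were seeded at 2000 cells/well and adhered overnight. FuGENE 6 transfection used 60 ng/well pGL3-MEF3 promoter, 40 ng/well Six1, 30 ng/well Eya2 and 14 ng/well Renilla luciferase. After 10 h, cells were treated with varying test compound concentrations for 18 h. Dual-luciferase read-out after passive lysis, with Firefly normalised to Renilla.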
# NCI 60 tumor-cell panel = settings: ref http://dtp.nci.nih.gov/; cited from earlier work
# [5] = system: CtBP1-mediated repression of the E-cadherin promoter; experiment: E-cadherin promoter luciferase reporter assay in H1299 cells; assay type: cell-based; settings: 18 hrs, normalized to Renilla
# Summary of the method: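 H1299 cells were seeded at 2000 cells/well and adhered overnight. FuGENE 6 transfection used 30 ng/well pGL3-E-cadherin promoter plus 10 ng/well Renilla luciferase. After 10 h, cells were treated with varying test compound concentrations for a further 18 h. Passive lysis, then dual-luciferase measurement with Firefly normalised to Renilla.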
# CtBP1 = CtBP1 (Homo sapiens, UniProt Q13363); experiment: CtBP1 enzymatic assay; assay type: biochemical; settings: NADH oxidation, 340 nm
# Summary of the method: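 E. coli-expressed His-CtBP1 (2 μM) in PBS with NADH. Test compound was added at increasing concentrations in 100 μL reactions after a 2 min incubation at 30 °C. Substrate reduction followed as NADH disappearance at 340 nm by spectrophotometer. Activity expressed as nmol NADH/min/mg protein.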
compound,measurement,setting,value
O=C1c2ccccc2C(=O)c2c(NCCc3ccc(O)cc3)ccc(NCCc3ccc(O)cc3)c21 [JFD00244],inhibition of the Six1-Eya2 interaction,Six1-Eya2 interaction,efficiently inhibited
CCCn1c(=O)c2[nH]c(C3CCCC3)nc2n(CCCOC(=O)c2ccc(S(=O)(=O)F)cc2)c1=O [FSCPX],disruption of the CtBP1-peptide interaction (in words),[1],inactive; also recorded: unable to disrupt
same,inhibition of the Six1-Eya2 interaction,Six1-Eya2 interaction,did not inhibit
O.c1cnc2c(c1)ccc1cccnc12 [10-phenanthroline monohydrate],inhibition of the Six1-Eya2 interaction,Six1-Eya2 interaction,efficiently inhibited
CC(=O)C(=O)O [pyruvate],LDH activity with substrate,lactate dehydrogenase,9680 ± 558 nmol/min/mg protein
O=C1O/C(=C/Br)CCC1c1cccc2ccccc12 (centres unmarked) [bromoenol lactone],inhibition of the Six1-Eya2 interaction,Six1-Eya2 interaction,efficiently inhibited
"CSCCC(=O)C(=O)O [MTOB, 4-methylthio-2-oxobutanoic acid]",disruption of the CtBP1-peptide interaction (in words),[1],ineffective at disrupting the interaction; also recorded: unable to inhibit
same,disruption of the CtBP1-E1A interaction (in words),CtBP1-E1A interaction [2],ineffective at disrupting the interaction; also recorded: unable to inhibit; also recorded: unable to affect the protein interaction
Nc1c(S(=O)(=O)O)cc(Nc2ccc(Nc3nc(Cl)nc(Nc4cccc(S(=O)(=O)O)c4)n3)c(S(=O)(=O)O)c2)c2c1C(=O)c1ccccc1C2=O [reactive blue 2],inhibition of the Six1-Eya2 interaction,Six1-Eya2 interaction,efficiently inhibited
O=C1C(SCCO)=C(SCCO)C(=O)c2ccccc21 [NSC95397],IC50,CtBP1-E1A interaction [3],10 ± 1.3 µM
same,inhibition of LDH (pyruvate reduction),"lactate dehydrogenase; 5 μM pyruvate, up to 100 μM compound",did not significantly inhibit; also recorded: unable to detect any inhibition; also recorded: unable to inhibit
same,substrate of LDH (NADH consumption without pyruvate),"lactate dehydrogenase; increasing concentrations, no pyruvate",nor did it exhibit significant consumption of NADH; also recorded: did not detect a significant loss in NADH levels
same,IC50,"[1]; read-out: IC50, CtBP1-E1A peptide interaction, 3 μM CtBP1, 5 nM FITC-E1A peptide",0.61 ± 0.12 µM
same,disruption of the CtBP1-peptide interaction (in words),[1],able to disrupt the interaction; also recorded: efficiently inhibits
same,IC50,"CtBP1-E1A interaction [2]; read-out: IC50, inhibition of the CtBP1-E1A interaction",2.9 µM
same,disruption of the CtBP1-E1A interaction (in words),CtBP1-E1A interaction [2],able to disrupt the interaction; also recorded: efficiently inhibits
same,"luciferase activity, MEF3 promoter",[4],unaltered; also recorded: has no effect
same,average GI50s over all cell lines,NCI 60 tumor-cell panel,1.04 µM
same,"luciferase activity, E-cadherin promoter",[5],able to disrupt CtBP-mediated transcriptional repression; also recorded: increased with increasing concentrations; also recorded: can reverse CtBP-mediated transcriptional repression
same,inhibition of the Six1-Eya2 interaction,Six1-Eya2 interaction,did not inhibit; also recorded: does not inhibit; also recorded: did not detect a loss of AlphaScreen signal
same,maximal activity as CtBP1 substrate,CtBP1,28.5 ± 4.9 nmol/min/mg protein
CCCCc1ccc(C(=O)O)nc1 [fusaric acid],disruption of the CtBP1-peptide interaction (in words),[1],inactive; also recorded: unable to disrupt
same,inhibition of the Six1-Eya2 interaction,Six1-Eya2 interaction,did not inhibit
